Assay results taken from ChEMBL document CHEMBL4359814, “A Potent Isoprenylcysteine Carboxylmethyltransferase (ICMT) Inhibitor Improves Survival in Ras-Driven Acute Myeloid Leukemia” (J Med Chem, 2019).
pKd: −log10 of the molar value. Active and inactive are the calls of the source. The calls are words filed in the database; no cut-off is given here.

Experiments:
[1] = biological target: Protein-S-isoprenylcysteine O-methyltransferase (Homo sapiens) (UniProt O60725); experiment: Inhibition of recombinant human ICMT expressed in Sf9 insect cell membranes at 50 uM using biotin-farnesyl-L-cysteine as substrate preincubated for 15 mins followed by substrate addition and measured after 30 mins by scintillation counting analysis relative to control
Albumin = Albumin (Homo sapiens, UniProt P02768); experiment: Binding affinity to human serum albumin; type: ADME; conditions: for fraction unbound: human, human serum albumin, read-out: PB (converted)
[2] = Permeability of the compound; type: ADME
Method in brief: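 Parallel artificial membrane assay, expressed as percentage of compound passing through the membrane. Mean±SEM of at least two independent experiments in duplicate.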

PC-3 [3] = experiment: Induction of apoptosis in human PC3 cells assessed as increase in caspase 3 activity at 25 uM; type: functional, cell-based
[4] = biological target: Protein-S-isoprenylcysteine O-methyltransferase (Homo sapiens) (UniProt O60725); experiment: Inhibition of ICMT in human AD293 cells transfected GFP-fused H-Ras assessed as induction of H-Ras mislocalization at 5 uM by laser scanning confocal microscopic analysis; type: cell-based
Method in brief: (§1)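 AD-293 cells were transiently transfected with GFP fusion plasmids of H-Ras, K-Ras4A, K-Ras4B or N-Ras. They were treated overnight with 5 μM compound or DMSO, then imaged live by laser scanning confocal microscopy. Three independent transfections were performed in triplicate.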

[5] = biological target: Protein-S-isoprenylcysteine O-methyltransferase (Homo sapiens) (UniProt O60725); experiment: Inhibition of ICMT in human AD293 cells transfected GFP-fused N-Ras assessed as induction of N-Ras mislocalization at 5 uM by laser scanning confocal microscopic analysis; type: cell-based; method in brief: as §1
PK9 = experiment: Induction of apoptosis in human PK9 cells assessed as increase in sub-G0/G1 population at 50 uM measured after 24 hrs by propidium iodide staining based flow cytometry; type: functional, cell-based
[6] = biological target: Protein-S-isoprenylcysteine O-methyltransferase (Homo sapiens) (UniProt O60725); experiment: Inhibition of ICMT in human AD293 cells transfected GFP-fused K-Ras4B assessed as induction of K-Ras4B mislocalization at 5 uM by laser scanning confocal microscopic analysis; type: cell-based; method in brief: as §1
[7] = biological target: Tyrosine-protein kinase Fyn (Homo sapiens) (UniProt P06241); experiment: Effect on GFP-fused Fyn (unknown origin) transfected in human AD293 cells assessed as induction of Fyn mislocalization at 5 uM by laser confocal microscopic analysis; type: cell-based
PANC-1 = experiment: Induction of apoptosis in human PANC1 cells assessed as increase in sub-G0/G1 population at 50 uM measured after 24 hrs by propidium iodide staining based flow cytometry; type: functional, cell-based
[8] = biological target: Protein-S-isoprenylcysteine O-methyltransferase (Homo sapiens) (UniProt O60725); experiment: Inhibition of ICMT in human PC3 cells assessed as induction of mislocalization of endogenous Ras at 5 uM preincubated for 48 hrs followed by compound washout and subsequent compound addition measured after 72 hrs by Hoechst 33258 staining-based confocal microscopic analysis; type: cell-based
Method in brief: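 PC3 cells were seeded at 2×10^4 on poly-D-lysine coverslips for 24 h in RPMI with 10% FBS. They were treated with compound or DMSO for 120 h, with medium and compound renewed at 48 h. Cells were fixed in 4% PFA, permeabilised with Triton X-100, and stained with anti-Ras and a fluorescent secondary, with Hoechst for nuclei. Imaging used a 60X confocal objective, and membrane Ras signal was quantified.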

PC-3 [9] = experiment: Induction of apoptosis in human PC3 cells assessed as increase in cleaved PARP expression at 25 uM measured after 24 hrs by Western blot analysis; type: functional, cell-based
[10] = biological target: Protein-S-isoprenylcysteine O-methyltransferase (Homo sapiens) (UniProt O60725); experiment: Inhibition of ICMT in human AD293 cells transfected GFP-fused K-Ras4A assessed as induction of K-Ras4A mislocalization at 5 uM by laser scanning confocal microscopic analysis; type: cell-based; method in brief: as §1
MIA PaCa-2 = experiment: Induction of apoptosis in human MIAPaCa2 cells assessed as increase in sub-G0/G1 population at 50 uM measured after 24 hrs by propidium iodide staining based flow cytometry; type: functional, cell-based
HuP-T4 = experiment: Induction of apoptosis in human HUPT4 cells assessed as increase in sub-G0/G1 population at 50 uM measured after 24 hrs by propidium iodide staining based flow cytometry; type: functional, cell-based
PC-3 [11] = experiment: Induction of autophagy in human PC3 cells assessed as increase in LC3 expression at 25 uM measured after 24 hrs by Western blot analysis; type: functional, cell-based
Capan-2 = experiment: Induction of apoptosis in human Capan2 cells assessed as increase in sub-G0/G1 population at 50 uM measured after 24 hrs by propidium iodide staining based flow cytometry; type: functional, cell-based
[12] = biological target: T1, Protein farnesyltransferase (Homo sapiens) (UniProt P49354+P49356); experiment: Inhibition of FTase in human PC3 cells assessed as reduction in HDJ2 farnesylation at 10 uM measured after 24 hrs by Western blot analysis; type: cell-based
CAAX prenyl protease 2 = biological target: T2, CAAX prenyl protease 2 (Homo sapiens, UniProt Q9Y256); experiment: Inhibition of Rce1 in human PC3 cells at 10 uM using KSKTKC(f)VI as substrate measured after 24 hrs by LC-MS/MS analysis; type: cell-based
T2 sequence (Q9Y256 whole entry): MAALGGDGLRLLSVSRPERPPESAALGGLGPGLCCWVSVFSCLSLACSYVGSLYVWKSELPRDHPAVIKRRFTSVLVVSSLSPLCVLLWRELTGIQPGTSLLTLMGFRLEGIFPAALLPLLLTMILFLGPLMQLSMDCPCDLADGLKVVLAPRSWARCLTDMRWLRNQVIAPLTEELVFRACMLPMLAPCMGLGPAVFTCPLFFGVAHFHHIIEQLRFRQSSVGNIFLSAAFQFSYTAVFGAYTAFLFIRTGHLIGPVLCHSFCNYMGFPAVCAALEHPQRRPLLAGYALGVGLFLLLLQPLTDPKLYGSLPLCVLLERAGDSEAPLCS
Method in brief: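 PC-3 cells were incubated ±10 μM compound for 24 h and homogenised in 100 mM HEPES pH 7.5, 5 mM MgCl2, 0.5% NP-40. Homogenate, 0.2 mg, was reacted with 250 μM KSKTKC(f)VI for 60 min at 37 °C. Reactions were stopped with ice-cold acetonitrile, and the M+2/2 ion was followed by HPLC-MS/MS.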

[13] = Drug level in NSG mouse plasma xenografted with human HL60 cells at 25 mg/kg, ip administered 5 days a week followed by 2 days interval for 15 days measured 2 hrs post-last dose by LC-MS/MS analysis; type: ADME, organism-based
[14] = […] at 25 mg/kg, ip measured up to 6 hrs by LC-MS/MS analysis; type: ADME, organism-based; conditions: NSG, mouse, plasma
[15] = Drug level in NSG mouse plasma at 25 mg/kg, ip measured after 1 hr by LC-MS/MS analysis; type: ADME, organism-based
Method in brief: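 8-week female mice received a single 25 mg/kg ip dose. Blood was taken by cardiac puncture at set time points (n=3 per point), clotted 30 min at rt and centrifuged. Serum was extracted with cold acetonitrile, filtered, and analysed by LC-MS/MS on a C18 column using positive ESI and MRM transition 423.50 > 289.05.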

Homo sapiens [16] = organism: Homo sapiens; experiment: Inhibition of GGTase in human PC3 cells assessed as reduction in Rap1A geranylgeranylation at 1 uM measured after 24 hrs by Western blot analysis; type: cell-based
[17] = biological target: T1, Protein farnesyltransferase (Homo sapiens); conditions: 1 uM
Homo sapiens [18] = organism: Homo sapiens; experiment: Inhibition of GGTase in human PC3 cells assessed as reduction in Rap1A geranylgeranylation at 10 uM measured after 24 hrs by Western blot analysis; type: cell-based

Chain of Protein-S-isoprenylcysteine O-methyltransferase (Homo sapiens) (O60725 whole entry, the tested form may be a part): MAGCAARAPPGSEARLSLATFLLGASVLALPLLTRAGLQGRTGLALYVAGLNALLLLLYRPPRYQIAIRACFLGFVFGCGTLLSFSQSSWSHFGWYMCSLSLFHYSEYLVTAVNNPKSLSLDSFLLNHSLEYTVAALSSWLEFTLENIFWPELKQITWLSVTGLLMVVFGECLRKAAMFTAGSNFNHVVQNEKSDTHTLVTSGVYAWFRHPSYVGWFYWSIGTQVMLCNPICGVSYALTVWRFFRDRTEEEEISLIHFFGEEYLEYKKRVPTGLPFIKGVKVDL
Chain of Albumin (P02768 whole entry): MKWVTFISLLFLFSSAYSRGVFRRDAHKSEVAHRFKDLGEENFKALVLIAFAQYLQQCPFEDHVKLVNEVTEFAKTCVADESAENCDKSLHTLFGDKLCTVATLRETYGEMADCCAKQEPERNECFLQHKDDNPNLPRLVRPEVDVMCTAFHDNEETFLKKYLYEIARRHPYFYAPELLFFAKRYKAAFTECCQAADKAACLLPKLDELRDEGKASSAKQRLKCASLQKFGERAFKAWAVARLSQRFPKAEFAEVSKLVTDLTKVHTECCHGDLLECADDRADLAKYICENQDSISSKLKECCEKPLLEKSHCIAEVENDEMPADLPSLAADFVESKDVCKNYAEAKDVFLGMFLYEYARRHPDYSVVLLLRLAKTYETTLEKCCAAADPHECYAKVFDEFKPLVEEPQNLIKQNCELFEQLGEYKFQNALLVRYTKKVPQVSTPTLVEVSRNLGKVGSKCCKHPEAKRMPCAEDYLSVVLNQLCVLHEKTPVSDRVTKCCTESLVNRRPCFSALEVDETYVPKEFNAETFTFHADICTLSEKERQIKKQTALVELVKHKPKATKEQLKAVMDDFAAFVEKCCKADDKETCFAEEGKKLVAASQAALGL
Chain of Tyrosine-protein kinase Fyn (Homo sapiens) (P06241 2-537 limits assumed): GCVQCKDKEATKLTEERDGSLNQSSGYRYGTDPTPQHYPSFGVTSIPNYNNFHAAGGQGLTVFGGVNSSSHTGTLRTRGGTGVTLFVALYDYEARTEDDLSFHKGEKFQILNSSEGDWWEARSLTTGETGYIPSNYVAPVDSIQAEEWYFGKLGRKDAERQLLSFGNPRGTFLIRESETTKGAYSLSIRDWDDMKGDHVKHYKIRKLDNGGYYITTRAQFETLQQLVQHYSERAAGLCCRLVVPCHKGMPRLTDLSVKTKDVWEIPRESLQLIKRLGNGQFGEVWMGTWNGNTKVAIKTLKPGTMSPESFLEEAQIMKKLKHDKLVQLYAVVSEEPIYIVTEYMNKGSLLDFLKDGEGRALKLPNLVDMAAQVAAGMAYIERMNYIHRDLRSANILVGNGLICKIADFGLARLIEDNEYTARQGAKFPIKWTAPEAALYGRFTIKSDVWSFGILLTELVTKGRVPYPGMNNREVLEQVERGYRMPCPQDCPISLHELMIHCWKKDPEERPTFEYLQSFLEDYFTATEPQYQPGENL

Structure (SMILES): CCOCCOCCN(CCC(=O)Nc1ccccc1)CCC(=O)Nc1ccccc1
- inhibition [1]: 15%

Structure (SMILES): CCCCCCCCN(CCC(=O)Nc1ccccc1)CCC(=O)Nc1ccc(F)cc1
- pKd (Albumin): 5.11
- fraction unbound (Albumin): 0.013
- permeability [2]: 54%

Structure (SMILES): CCCCCCCCn1cc(CC(N)=O)c2cc(-c3cccc(C)c3)ccc21
- Activity (PC-3 [3]): Active
- inhibition [4]: Active
- inhibition [5]: Active
- Activity (PK9): Active
- inhibition [6]: Active
- Activity [7]: inactive
- Activity (PANC-1): Active
- inhibition [8]: Active
- Activity (PC-3 [9]): Active
- inhibition [10]: Active
- Activity (MIA PaCa-2): Active
- Activity (HuP-T4): Active
- Activity (PC-3 [11]): Active
- Activity (Capan-2): Active

Structure (SMILES): CCCCCCCCN(CCC(=O)Nc1ccccc1)CCS(=O)(=O)Nc1ccccc1
- inhibition [1]: 22%

Structure (SMILES): CCCCCCCCN(CCC(=O)Nc1ccccc1)CCC(=O)NC1CCCCC1
- pKd (Albumin): 5.52
- fraction unbound (Albumin): 0.005
- permeability [2]: 50%

Structure (SMILES): CCCCCCCCN(CCC(=O)Nc1ccccc1)CCC(=O)Nc1ccccc1
- inhibition [12]: inactive
- inhibition (INH) (CAAX prenyl protease 2): Not Active
- pKd (Albumin): 4.55
- fraction unbound (Albumin): 0.046
- concentration at 2 h [13]: 736 nM
- permeability [2]: 68%
- Activity [7]: inactive
- concentration at 6 h [14]: 480 nM
- concentration at 1 h [15]: 1700 nM

Structure (SMILES): CCCCCCCCN(CCC(=O)Nc1ccccc1)CCS(=O)(=O)N(C)c1ccccc1
- inhibition [1]: 10%

Structure (SMILES): NC(=O)N1CCC(CC(=O)N2CCC([C@H]3c4ncc(Br)cc4CCc4cc(Cl)cc(Br)c43)CC2)CC1
- inhibition (Homo sapiens [16]): inactive
- inhibition [17]: Active

Structure (SMILES): CCCCCCCCN(CCS(=O)(=O)N(C)c1ccccc1)CCS(=O)(=O)N(C)c1ccccc1
- inhibition [1]: 12%

Structure (SMILES): COC(=O)[C@H](CC(C)C)NC(=O)c1ccc(NC[C@@H](N)CS)cc1-c1cccc2ccccc12
- inhibition [12]: inactive
- inhibition (Homo sapiens [18]): Active

Structure (SMILES): CCCCCCCCN(CCS(=O)(=O)Nc1ccccc1)CCS(=O)(=O)Nc1ccccc1
- inhibition [1]: 34%
